These results are taken from ChEMBL document CHEMBL3745654, “N-Alkylated arylsulfonamides of (aryloxy)ethyl piperidines: 5-HT(7) receptor selectivity versus multireceptor profile” (Bioorg Med Chem, 2016).

As a reminder, the inhibition is the change of the read-out against control, counted positive when it falls.

Data set [1] deals with Mus musculus. In words: Antidepressant-like activity in Swiss albino mouse assessed as reduction in immobility time at 0.312 to 1.25 mg/kg, ip dosed 60 mins before test measured after 6 mins by forced swim test. The format is functional, organism-based. The gist of the method: (§1)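 Male Swiss albino mice (22–26 g), 7–12 per dose. Compounds dissolved in distilled water and given ip 60 min before test. Each mouse placed for 6 min in a glass cylinder with 10 cm of water at 23–25 °C. Immobility (floating with minimal movement) scored over the last 4 min by a blinded observer. One-way ANOVA with Bonferroni.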

Data set [2] has as its system Mus musculus. The data set can be described thus: Toxicity in Swiss albino mouse assessed as effect on spontaneous locomotor activity at 0.312 to 1.25 mg/kg, ip dosed 60 mins before test measured after 2 to 6 mins. It counts as organism-based. To be noted: in vivo.
Data set [3] is described as follows: Drug metabolism in mouse liver microsomes assessed as retention time of N-dealkylated metabolite at 20 uM at pH 7.4 incubated for 15 mins by UPLC/MS analysis in presence of NADPH. It counts as ADME. To be noted: pH 7.4, 0.25 h. The gist of the method:
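Compound (20 µM) incubated with mouse liver microsomes (0.2 mg/ml) in 100 mM potassium phosphate, pH 7.4, 37 °C. Reaction started with NADPH-regenerating system; blank without NADPH run in parallel. Sampling at 5, 15, 30 and 60 min (some to 120 min), in duplicate. Levallorphan internal standard; UPLC/MS quantitation. t1/2 from ln % remaining vs time.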

Data set [4] relates to Rattus norvegicus. In words: Effect on exploratory activity in PCP-treated Sprague-Dawley rat at 1 mg/kg, ip dosed 1 hr and 15 mins before familiarization phase by novel object recognition test. It counts as functional, organism-based. A digest of the protocol: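 Male Sprague–Dawley rats (~250 g), 7–12 per group, PCP-induced deficit model. Compounds ip 1 h and 15 min before T1. Day 1: 5-min arena habituation. Day 2: two 3-min trials 1 h apart, with two identical objects, then one replaced by a novel object. Exploration and distance video-tracked; discrimination index computed; ANOVA with Newman–Keuls.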

Data set [5] deals with 5-hydroxytryptamine receptor 2A (Homo sapiens, UniProt P28223). The data set can be described thus: Antagonist activity at human 5-HT2A receptor expressed in HEK293 cells assessed as inhibition of serotonin-induced inositol-1-phosphate accumulation at 1 uM after 30 mins by HTRF assay. The format is functional, cell-based. The gist of the method:
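Cellular functional antagonist assay in HEK293 cells stably expressing human 5-HT2A receptor, run externally. Inhibition of control agonist response (serotonin 100 nM) measured with compound at 10^-6 M.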
Background: In TR-FRET formats the signal depends on donor and acceptor labels being close together.

The target in data set [6] is D(3) dopamine receptor (Homo sapiens) (UniProt P35462). In words: […] human dopamine D3 receptor expressed in CHO cells assessed as inhibition of dopamine-induced cAMP level at 1 uM after 30 mins by HTRF method. The format is cell-based. Background: Changes in cAMP serve as a functional read-out for many G protein-coupled receptors.
Chain of D(3) dopamine receptor (Homo sapiens) (P35462 whole entry): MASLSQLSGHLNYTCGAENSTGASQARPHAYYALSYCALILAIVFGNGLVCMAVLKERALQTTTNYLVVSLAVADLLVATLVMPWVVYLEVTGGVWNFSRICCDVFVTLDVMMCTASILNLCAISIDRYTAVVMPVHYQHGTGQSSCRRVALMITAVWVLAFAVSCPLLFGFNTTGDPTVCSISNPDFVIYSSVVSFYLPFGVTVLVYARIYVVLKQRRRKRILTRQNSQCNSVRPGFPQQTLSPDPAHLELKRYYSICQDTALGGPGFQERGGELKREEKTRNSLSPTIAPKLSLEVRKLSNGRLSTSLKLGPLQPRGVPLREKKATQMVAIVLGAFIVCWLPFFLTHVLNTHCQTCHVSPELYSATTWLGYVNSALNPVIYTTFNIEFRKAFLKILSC
The subject of data set [7] is Mus musculus. The data set can be described thus: Antidepressant-like activity in Swiss albino mouse assessed as reduction in immobility time at 1.25 to 5 mg/kg, ip dosed 60 mins before test measured after 6 mins by forced swim test. It counts as functional, organism-based. A digest of the protocol:
as §1

Data set [8] concerns Mus musculus. The data set can be described thus: Toxicity in Swiss albino mouse assessed as effect on spontaneous locomotor activity at 1.25 to 5 mg/kg, ip dosed 60 mins before test measured after 2 to 6 mins. The format is organism-based. The note with it: in vivo.

Active and inactive are the calls of the source. No cut-off for these calls is given here.

Chain of 5-hydroxytryptamine receptor 2A (P28223 whole entry): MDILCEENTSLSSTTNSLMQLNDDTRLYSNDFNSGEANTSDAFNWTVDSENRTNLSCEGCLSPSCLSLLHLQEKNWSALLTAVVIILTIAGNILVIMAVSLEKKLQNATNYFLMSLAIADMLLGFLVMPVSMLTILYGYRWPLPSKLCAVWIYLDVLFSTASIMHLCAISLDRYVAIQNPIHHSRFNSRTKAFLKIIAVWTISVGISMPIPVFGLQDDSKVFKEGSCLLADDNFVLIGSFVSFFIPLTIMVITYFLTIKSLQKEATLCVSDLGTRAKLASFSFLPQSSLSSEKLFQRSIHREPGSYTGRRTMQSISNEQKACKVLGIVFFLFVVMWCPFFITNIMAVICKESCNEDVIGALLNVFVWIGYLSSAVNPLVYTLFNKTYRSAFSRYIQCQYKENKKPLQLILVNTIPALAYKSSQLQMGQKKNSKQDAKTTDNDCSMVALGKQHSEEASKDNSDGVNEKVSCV

In the case of `CN(C1CCN(CCOc2ccccc2C(C)(C)C)CC1)S(=O)(=O)c1cnn(C)c1`, in data set [1], the outcome was Active. Further, the Activity entry in data set [2] is listed as “Non-toxic”.
In the case of `Cn1cc(S(=O)(=O)N(CC2CC2)C2CCN(CCOc3ccccc3-c3ccccc3)CC2)cn1`, the Retention_time in data set [3] is reported as 4.59 min. Besides, the outcome in data set [4] was inactive. Further, the values for the inhibition in data set [5] and in data set [6] were 94% and above 91%, respectively.
`CN(C1CCN(CCOc2ccccc2-c2ccccc2)CC1)S(=O)(=O)c1cnn(C)c1`: the Retention_time in data set [3] worked out at 4.64 min. Besides, the figures for the inhibition in data set [5] and in data set [6] were 85% and above 91%, respectively. Besides, in data set [7], the result was Active. The Activity entry in data set [8] is recorded as “Non-toxic”.
For `Cn1cc(S(=O)(=O)N(CC2CC2)C2CCN(CCOc3ccccc3C(C)(C)C)CC2)cn1`, the outcome in data set [4] was inactive.
